Published values from different studies.
Target: D(2) dopamine receptor (DRD2, Homo sapiens, UniProt P14416)

CCS(=O)(=O)c1cc2cc(C[C@](O)(CC(C)(C)c3ccc(F)cc3C(N)=O)C(F)(F)F)[nH]c2cn1
inhibition (ligand displacement; 10 µM): -12.2%

Clc1cncc(OC[C@@H]2CN(CCN3CCc4ccccc43)CCO2)c1
inhibition (ligand displacement; radioligand; 10 µM): 60%

CO[C@H]1CC[C@H](CNc2ccc(S(=O)(=O)NC(=O)c3ccc(N4CCN(CC5=C(c6ccc(Cl)cc6)CC(C)(C)CC5)CC4)cc3Oc3cnc4[nH]ccc4c3)cc2[N+](=O)[O-])CC1
inhibition (ligand displacement; 10 µM): -24%

O=C1c2ccccc2CCN1CCCCN1CCN(c2cccc(Cl)c2Cl)CC1
inhibition (ligand displacement; radioligand; 10 µM): 99.3%

CCOc1ccc(CNCC(O)c2ccccc2)cc1Br (stereo not shown)
inhibition (enzyme activity; inhibitor; 10 µM): 36.2%

Cc1cc(Nc2nccc(C)n2)cc(-c2cnc([C@@]3(O)CC[C@H](C(=O)O)C(C)(C)C3)s2)c1
inhibition (ligand displacement; 10 µM): -3.52%

CC(C)c1nc2cc(OCCCCN3CCN(c4cccc5c4OCCN5)CC3)ccc2s1
Emax (β-arrestin recruitment; agonist; HTLA): 36%

Cc1ccc(OC[C@H]2CN(CCN3CCc4ccccc43)CCO2)cn1
inhibition (ligand displacement; radioligand; 10 µM): 16.2%

Cc1[nH]n(-c2ccc([N+](=O)[O-])cc2)c(=O)c1C=NCCN1CCN(C(=O)c2cccc(F)c2)CC1
inhibition (enzyme activity; inhibitor; 10 µM): 20.6%

c1cncc(OC[C@@H]2CN(CCN3CCc4ccccc43)CCO2)c1
inhibition (ligand displacement; radioligand; 10 µM): 20.9%

Nc1nonc1C(=O)NCCNCc1cccc(OCc2ccccc2F)c1
inhibition (enzyme activity; inhibitor; 10 µM): 6.52%

O=C(CN1CCO[C@@H](COc2ccccn2)C1)N1CCc2ccccc21
inhibition (ligand displacement; radioligand; 10 µM): -15.6%

CCC(=NO)C(C)=Cc1ccc(F)c(C)c1
inhibition (ligand displacement; 10 µM): -6.57%

Cc1cccc(N2CCN(CC(O)COc3ccc4ccccc4c3)CC2)c1C (stereo not shown)
inhibition (enzyme activity; inhibitor; 10 µM): 24.4%

O=C(CN1CCO[C@H](COc2ccccc2)C1)N1CCc2ccccc21
inhibition (ligand displacement; radioligand; 10 µM): 13.6%

CN1CCN(C(=O)C(C)(C)c2ccc(C(=O)Nc3cn4cc(-c5cc(C(C)(C)C)cc(C(C)(C)C)c5)ccc4n3)cc2)CC1
inhibition (ligand displacement; 10 µM): 57.5%

Cc1nc2cc(OCCCCN3CCN(c4cccc5c4OCCO5)CC3)ccc2s1
Emax (β-arrestin recruitment; agonist; HTLA): 35%

CC(=O)Nc1c(C(C)=O)c(=O)n(C)c2nc(-c3ccc(Cl)cc3Cl)c(-c3ccc(Cl)cc3)cc12
inhibition (cell-free assay; 10 µM): 5.73%

NS(=O)(=O)c1ccc(CCNCc2ccc(OCc3cccs3)cc2)cc1
inhibition (enzyme activity; inhibitor; 10 µM): 23.9%

O=C(O)[C@H]1[C@H](Cn2nnc3ccccc3c2=O)CC[C@@H]1C(=O)c1ccc(OCCC2CCOCC2)cc1
inhibition (ligand displacement; 10 µM): 30.3%

COc1cc(OC)c(OC)cc1CN1CCN(Cc2c[nH]c3ccccc23)CC1
inhibition (enzyme activity; inhibitor; 10 µM): 34.6%

Cc1ccnc(OC[C@H]2CN(CC(=O)N3CCc4ccccc43)CCO2)c1
inhibition (ligand displacement; radioligand; 10 µM): -7.3%

O=C(CCCN1CCC(O)(c2ccc(Br)cc2)CC1)c1ccc(F)cc1
kon (binding): 2.67e+06 M⁻¹ s⁻¹

CC(=O)Nc1ccc(N2CC(O)=C(c3nc4ccccc4[nH]3)C2=N)cc1
inhibition (enzyme activity; inhibitor; 10 µM): 17.1%

COc1cccc(OC[C@@H]2CN(CCN3CCc4ccccc43)CCO2)c1
inhibition (ligand displacement; radioligand; 10 µM): 36.5%
